Compound activity from PubChem BioAssay.
HUVEC inhibit = inhibitors of HUVEC proliferation, primary screen, cell-based, 384-well; CellTiter-Glo luminescence, 72 h; active compounds read low; viability, % at 10 µM (by protocol); actives 1.1% (n = 86,000);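 active = viability at or below 30%; inactive = viability above 30%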;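 note: 100% = median luminescence of DMSO-only cell control wells on each plate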
Fibroblast inh = antiproliferative effect on LL 47 fibroblasts – human, LL 47 cells, CellTiter-Glo luminescence, primary screen. viability, % at 10 µM. actives 1.1% (n = 85,000). LL 47 human lung fibroblast viability, ATP luminescence; active compounds read low;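 active = viability at or below 50% in the single dose screen; inactive = viability above 50%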;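 note: compound exposure lasted 72 h before the ATP readout; 100% = median luminescence of untreated cell-only wells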
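Material: human lung fibroblast line LL 47, low passage; Evaluation: viability percentage against median untreated-cell control; Buffer or medium: 15% FBS in IMEM; Incubation: 72 h compound exposure at 37 °C after overnight plating; Dosing: 0.1% DMSO in all compound wells; Measured by: CellTiter-Glo luminescence.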
HCT116 PTEN-null = growth suppression of PTEN-null HCT116, primary screen, cell-based, CellTiter-Glo | viability, % at 10 µM | HCT116 PTEN-null viability, 60 h; active compounds read low | actives 1.2% (n = 140,000) | AID 827, 2007;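 active = viability at or below a set limit, 4 SD under the median of all tested compounds, cut at about 3.7% in these data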;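 note: PTEN knockout HCT116 line with beta catenin targeted HCT116 as companion control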
bCat KO growth = primary screen for growth suppressors in beta-catenin knockout HCT116 cells (colon tumor, human); HCT116 beta-catenin knockout viability, CellTiter-Glo, 60 h; active compounds read low; AID 818, 2007; actives 1.5% (n = 140,000); viability, % at 10 µM;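 active = viability at or under a set limit, the compound median less 4 SD, cut at about 6% in these data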;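 note: 0% = Hyamine 1622 control at 20 µM and 100% = untreated cell control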
Phagocytosis inh = inhibitors of macrophage phagocytosis, primary screen, imaging, J774A.1 cells, IgG beads; AID 1029, 2008; actives 0.07% (n = 110,000); inhibition, % at 5 µM; J774A.1 macrophage IgG-bead phagocytosis;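 active = inhibition above the mean of the plate negative controls plus 5 SD, cut at about 13% in these data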;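 note: phagocytic index as fraction of beads internalized from green versus red external bead signal; plate controls were DMSO negative control for no effect and cytochalasin-D positive control for full effect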
H69AR inhibit = proliferation blockers of H69AR lung cancer cells, primary screen, cell-based, human, 86K library. H69AR lung tumor viability, ATP luminescence, 72 h; active compounds read low. viability, % at 10 µM. actives 6% (n = 85,000). AID 598, 2007;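 active = viability at or below 40%; inactive = viability above 40%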;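 note: multidrug resistant small cell line overexpressing MRP-1 efflux transporter; 100% = mean luminescence of untreated control wells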
Starred values were filed as active, the others as inactive; x = not tested or not shown. This excerpt belongs to a sample that is enriched for hits.

SMILES	HUVEC inhibit	Fibroblast inh	HCT116 PTEN-null	bCat KO growth	Phagocytosis inh	H69AR inhibit
Cc1cc(C)cc(NS(=O)(=O)c2ccc3c(c2)c(=O)n(C)c(=O)n3C)c1	33.5	33.6*	39.4	46.5	-0.7	83.1
O=C(Nc1cccc(-c2cnc3ccccc3n2)c1)c1cccc(NC(=O)c2ccco2)c1	16.6*	34.9*	70.9	75.2	1.0	8.1*
CCCC(=O)NC(Nc1cccc(C(F)(F)F)c1)C(Cl)(Cl)Cl (centres undefined)	x	x	53.7	60.0	x	x
Cc1ccsc1/C=N/NS(=O)(=O)c1ccc([N+](=O)[O-])cc1	x	x	97.4	92.6	1.2	x
Cc1ccc(-c2noc(CCC(=O)NC3CCN(Cc4ccccc4)CC3)n2)cc1	95.4	98.7	45.1	38.9	0.9	84.6
CCSc1nnc(NC(=O)C(C)Sc2nc3ccccc3[nH]2)s1 (centres undefined)	x	x	93.4	95.7	-7.3	x
O=C(NCc1ccc2c(c1)OCO2)C1CCC(CNS(=O)(=O)c2cccc3nsnc23)CC1 (centres undefined)	58.9	44.0*	96.0	84.5	-0.4	96.3
CCN(CC)CCn1c(=N)n(CCO)c2ccccc21	105.4	99.8	103.1	97.5	-2.4	91.5
Cc1ccc(/C=C2\C(=O)Nc3ccccc32)o1	x	x	4.9	8.9	2.6	x
O=C(COC(=O)CCC1CCCC1)Nc1ccc(Cl)cc1F	x	x	90.6	87.7	-2.2	x
COc1ccc(Br)cc1/C=C/C(=O)Nc1ccc2ccccc2c1	x	x	79.3	73.5	-4.2	x
CC1=C/C(=N\OS(=O)(=O)c2ccccc2)C(C)=CC1=O	x	x	1.7*	1.8*	3.4	x
CC(=O)Nc1cccc(C(=O)/C=C/c2ccc(N(C)C)cc2)c1	x	x	58.4	56.1	0.0	x
CC1(C)Cc2c(cnn2-c2ccccc2)-c2c1c1ccccc1n2CC(O)CCl (centres undefined)	60.5	92.3	65.7	72.0	x	25.2*
CCOc1ccc(N(CC(=O)Nc2cccc(OC)c2)S(=O)(=O)c2c(C)noc2C)cc1	88.0	89.3	56.4	52.8	-0.3	71.7
Oc1ccc(-c2[nH]ncc2-c2ccc(Cl)cc2)c(O)c1	55.7	88.0	67.3	76.2	x	98.6
CCOC(=O)/C(=C\c1ccc(OC(F)F)cc1)C1=Nn2c(nnc2-c2ccc(Cl)cc2)SC1	x	x	2.1*	1.4*	-0.6	x
O=C(Nc1ncc(Cc2ccccc2)s1)c1cccs1	71.3	81.3	68.3	81.8	-0.6	69.3
COc1cc(N=c2ssnc2Cl)cc(OC)c1	89.6	70.2	95.9	85.0	x	0.0*
Cc1sc(NC(=O)c2sc3nc4c(C)cccc4cc3c2N)c(C#N)c1C	x	x	9.1	3.6*	x	x
COC(=O)c1ccccc1NC(=O)c1ccc(COc2ccccc2)o1	85.6	95.6	77.9	80.2	-2.4	75.3
O=C1c2ccccc2-c2onc3ccc(Oc4ccccc4)c1c23	4.4*	2.8*	1.5*	1.9*	x	2.1*
COc1ccccc1C(=O)N/C(=C/c1ccc(Br)cc1)C(=O)NCC(=O)O	x	x	88.6	81.2	-6.5	x
O=C(Oc1cccc2cccnc12)c1cccs1	51.7	3.4*	1.9*	4.1*	-2.6	1.6*
Cc1ccc(/C=C/C(=O)N2CCN(c3ncccn3)CC2)o1	x	x	80.5	79.6	-0.1	x
SMILES	HUVEC inhibit	Fibroblast inh	HCT116 PTEN-null	bCat KO growth	Phagocytosis inh	H69AR inhibit
O=C(Nc1ccc(N2CCN(C(=O)c3ccco3)CC2)cc1)c1cccc(F)c1	82.1	98.9	50.2	54.2	-1.5	30.3*
CN(C)Cc1ccccc1Sc1ccc(Br)cc1	x	x	98.0	90.4	-3.6	x
O=[N+]([O-])c1ccc2nc(-c3ccc(Cl)cc3)[nH]c2c1	x	x	2.7*	8.3	1.5	x
CC(C)CC(=O)Nc1cccc(C(=O)Nc2ccccc2C(=O)O)c1	95.6	101.5	104.8	100.0	-1.4	100.0
CCOc1cc(CNCCO)cc(Br)c1OCc1ccc(Cl)cc1Cl	x	x	1.5*	1.4*	x	x
COc1ccc(-n2nnnc2-c2ccccc2)cc1	58.4	60.0	15.7	14.1	5.9	19.8*
O=C(CN1CCN(c2nc(-c3ccc(F)cc3)cs2)CC1)Nc1ccc2c(c1)OCO2	82.2	90.1	86.7	76.5	-0.9	40.0*
CCC(C)NCC(=O)Nc1ccc(-c2nc3cc(NC(=O)CNC(C)CC)ccc3o2)cc1 (centres undefined)	25.4*	2.9*	0.8*	0.6*	-1.2	60.2
Cn1c(C(=O)OC(C(=O)NC2CCCCC2)c2ccncc2)cc2sccc21 (centres undefined)	89.9	84.7	85.3	91.5	-0.5	23.1*
CCCCOc1ccc(C(=O)OC2CC(C)N(C)CC2C)cc1 (centres undefined)	15.2*	88.4	62.8	53.5	x	62.5
CCN(CC)S(=O)(=O)c1cccc(C(=O)Nc2cccc(C)c2)c1	92.2	102.2	48.0	32.7	0.8	24.9*
Cc1ccc(S(=O)(=O)CCC(=O)OCc2ccc(Cl)cc2)cc1	x	x	103.3	95.2	-8.3	x
CCOc1ccccc1C(=O)N1CCN(C(c2ccccc2)c2ccccc2)CC1	x	x	68.6	72.4	5.4	x
Cc1ccc(S(=O)(=O)N2CCN(Cc3nc4ccccc4[nH]3)CC2)cc1C	101.0	91.7	91.0	82.8	0.0	35.0*
Cc1ccc(N2CCN(CCc3nc4cc(NC(=O)c5ccco5)ccc4n3C)CC2)cc1	95.6	97.2	66.2	64.7	0.0	6.6*
Cc1cc(C)n(C(=O)CCCC(=O)n2nc(C)cc2C)n1	99.6	91.8	102.1	102.5	0.7	94.0
COc1ccc(C(=O)CSc2nc(C)cc(=O)[nH]2)cc1	99.6	97.9	101.8	101.9	-0.5	91.1
CCOC(=O)C1=C(C)N=C2c3ccccc3C(=O)C2C1c1ccc(Cl)cc1 (centres undefined)	x	x	47.2	67.3	x	x
O=C(Nc1nnc(-c2ccc3c(c2)CCCC3)o1)c1ccccc1Cl	22.6*	71.6	27.6	27.4	-0.4	23.2*
CCc1ccc(OCC(=O)NC(NC(=S)Nc2ccccc2C)C(Cl)(Cl)Cl)cc1 (centres undefined)	x	x	39.4	45.2	2.7	x
N#C/C(=C\c1ccc([N+](=O)[O-])o1)c1nc2ccccc2[nH]1	x	x	0.6*	0.7*	-2.8	x
Cc1ccc(NC(=O)c2cc(-c3ccc(C)o3)nc3ccccc23)cc1	94.2	90.0	45.6	57.2	x	32.2*
CC(NC(=O)NC12CC3CC(CC(C3)C1)C2)C1CCCO1 (centres undefined)	99.8	96.4	96.6	92.7	x	95.3
